Article PMC4777266 (Pharmacology Research & Perspectives, 2016)

What was measured:
[1] = Blood/plasma pharmacokinetics of total radiolabeled components; format: in vivo, male CD‐1 mice; settings: dried blood and plasma; i.v. 1 mg/kg
Method in brief: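 Male albino CD-1 mice (30-36 g, 8-10 weeks) got one i.v. saphenous bolus of 1 mg/kg tritiated test nucleoside in 0.9% NaCl (2 mL/kg, 53-67 MBq/kg) under light isoflurane. EDTA blood was drawn at 0.083-48 h, two samples per mouse, n = 1 per time point. Plasma was spun 3000 g, 10 min, 4°C. Aliquots were dried at 37°C to remove tritiated water, then counted by LSC. Noncompartmental PK was used.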

[2] = Plasma metabolite profiles; format: in vivo, male CD‐1 mice; settings: for AUC0‐48 h of radiolabeled component in plasma (% AUC of total RA): pool of 2 mice; for Highest plasma concentration: at 30 min after dosing
[3] = Quantitative whole-body autoradiography; format: in vivo, male CD‐1 mice
Method in brief: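 The same single 1 mg/kg i.v. tritium-label dose was given to male CD-1 mice. At 0.167, 1, 2, 24 and 48 h, mice were killed under deep isoflurane and frozen in hexane/dry ice at −70°C. 40 µm whole-body sections were exposed to imaging plates for 2 weeks at room temperature and scanned at 50 µm. Densitometry used blood calibrators. Tissue:blood Cmax/AUClast ratios were derived, AUC by linear trapezoidal rule.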

[4] = Excretion and mass balance; format: in vivo, male CD‐1 mice
[5] = Tolerability of the single intravenous administration; format: in vivo; settings: mice
[6] = Metabolite profiles in selected tissues 1 h p.d.; format: in vivo, male CD‐1 mice; settings: single iv 1 mg/kg, text: % of total radioactivity in the tissue
[7] = male, CD-1, mouse, plasma, iv, 1 mg/kg
[8] = 0–48 h, single iv 1 mg/kg, average of n = 2
[9] = single iv 1 mg/kg, average of n = 2
[10] = single iv 1 mg/kg, average of n = 2, 1 mg/kg

## CO[C@@H]1[C@H](O)[C@@H](CO)O[C@H]1n1ccc(=O)[nH]c1=O [2′O‐methyluridine, 2′‐O‐methyluridine]
[1]
  Tlast of total radiolabeled components: 48 h
[2]; 0.083 h postdose, single iv 1 mg/kg
  Total detected radiolabeled components, concentration in dried plasma: 0.446 µmol/L
[2]; 0.5 h postdose, single iv 1 mg/kg
  Total detected radiolabeled components, concentration in dried plasma: 0.617 µmol/L
[2]; 1 h postdose, single iv 1 mg/kg
  Total detected radiolabeled components, concentration in dried plasma: 0.343 µmol/L
[2]; 2 h postdose, single iv 1 mg/kg
  Total detected radiolabeled components, concentration in dried plasma: 0.270 µmol/L
[2]; 4 h postdose, single iv 1 mg/kg
  Total detected radiolabeled components, concentration in dried plasma: 0.241 µmol/L
[2]; 8 h postdose, single iv 1 mg/kg
  Total detected radiolabeled components, concentration in dried plasma: 0.134 µmol/L
[2]; 24 h postdose, single iv 1 mg/kg
  Total detected radiolabeled components, concentration in dried plasma: 0.080 µmol/L
[2]; 48 h postdose, single iv 1 mg/kg
  Total detected radiolabeled components, concentration in dried plasma: 0.0781 µmol/L
[2]; after i.v. dosing 1 mg/kg, LC‐MS‐RA
  Time up to which detectable in plasma: up to 24 h
[2]; dried plasma
  AUC0‐48h ratio of total radioactivity over parent compound: about 17
[2]; male, CD-1, mouse, plasma, intravenous, 1 mg/kg
  clearance: 157 mL/min/kg
[2]; [7]
  AUC: 0.335 µM·h
  Cmax: 402 nM
  concentration at 0.083 h: 402 nM
  concentration at 0.5 h: 119 nM
  concentration at 1 h: 22.3 nM
  concentration at 2 h: 6 nM
  concentration at 4 h: 6.3 nM
  concentration at 8 h: 3.6 nM
  concentration at 48 h: 6.7 nM
[2]; single iv 1 mg/kg
  Total detected radiolabeled components, plasma AUC0‐48 h: 5.69 µM·h
  Total detected radiolabeled components, plasma AUC0‐48 h (% AUC of total RA): 100 % AUC of total RA
  AUC0‐48 h of radiolabeled component in plasma (% AUC of total RA): 5.89 % AUC of total RA
[3]; QWBA
  Time up to which total radiolabeled components detectable in the brain: up to 48 h
[3]; other matrices
  Cmax tissue over blood ratio: smaller than 2
[3]; total radiolabeled components
  Share of matrices with AUClast greater than that of blood: more than 90%
[4]; 0–48 h, single iv 1 mg/kg
  Total detected radioactivity, total excretion (urine + feces): 48.3 % of RA dose
[4]; [8]
  Amount of radiolabeled component, total excretion (urine + feces): 31.7 % of RA dose
[4]; 48 h, urine, feces, carcass and tritiated water
  Overall recovery of radioactivity (mass balance): 102.3%
[4]; 48 h p.d., single iv 1 mg/kg
  Radioactivity in carcass 48 h: 38.6 % of RA dose
[4]; single iv 1 mg/kg
  Radioactivity in cage wash (0–48): 6.81 % of RA dose
[4]; [9]
  Amount of radiolabeled component in urine (0–48 h): 31.2 % of RA dose
  Total detected radioactivity in feces (0–48): 2.34 % of RA dose
  Total detected radioactivity in urine (0–48 h), without cage wash: 45.9 % of RA dose
[4]; [10]
  Amount of radiolabeled component in feces (0–48): 0.489 % of RA dose
[5]
  Tolerability: well tolerated

## O=c1ccn([C@@H]2O[C@H](CO)[C@@H](O)[C@H]2O)c(=O)[nH]1 [Metabolite M1, uridine]
[2]
  Highest plasma concentration: 0.2 µmol/L
[2]; [7]
  AUC: 1.87 µM·h
  concentration at 0.083 h: 5.1 nM
  concentration at 0.5 h: 170 nM
  concentration at 1 h: 108 nM
  concentration at 2 h: 130 nM
  concentration at 4 h: 104 nM
  concentration at 8 h: 43.4 nM
  concentration at 24 h: 26.9 nM
  concentration at 48 h: 18.8 nM
[2]; single iv 1 mg/kg
  AUC0‐48 h of radiolabeled component in plasma (% AUC of total RA): 32.8 % AUC of total RA
[4]; [8]
  Amount of radiolabeled component, total excretion (urine + feces): 0.156 % of RA dose
[6]
  Amount of radiolabeled component in heart: 28.4%
  Amount of radiolabeled component in kidney: 10.6%
  Amount of radiolabeled component in liver: 47.6%
  Amount of radiolabeled component in lung: 2.31%
  Amount of radiolabeled component in salivary gland: 6.88%
  Amount of radiolabeled component in spleen: 32.9%

## Nc1cc[nH]c(=O)n1 [Metabolite M2, cytosine]
[2]; [7]
  AUC: 0.461 µM·h
  concentration at 0.5 h: 38.9 nM
  concentration at 1 h: 33.3 nM
  concentration at 2 h: 7.1 nM
  concentration at 4 h: 22.6 nM
  concentration at 8 h: 11.1 nM
  concentration at 24 h: 5.7 nM
  concentration at 48 h: 9.6 nM
[2]; single iv 1 mg/kg
  AUC0‐48 h of radiolabeled component in plasma (% AUC of total RA): 8.11 % AUC of total RA
[4]; [8]
  Amount of radiolabeled component, total excretion (urine + feces): 0.0771 % of RA dose
[4]; [10]
  Amount of radiolabeled component in urine (0–48 h): 0.0771 % of RA dose
[6]
  Amount of radiolabeled component in heart: 6.81%
  Amount of radiolabeled component in liver: 17.8%
  Amount of radiolabeled component in lung: 2.41%
  Amount of radiolabeled component in spleen: 3.62%

## O=c1cc[nH]c(=O)[nH]1 [Metabolite M3, uracil]
[2]
  Highest plasma concentration: 0.1 µmol/L
[2]; [7]
  AUC: 1.34 µM·h
  concentration at 0.083 h: 14.2 nM
  concentration at 0.5 h: 144 nM
  concentration at 1 h: 109 nM
  concentration at 2 h: 87.5 nM
  concentration at 4 h: 63.5 nM
  concentration at 8 h: 36.8 nM
  concentration at 24 h: 14.5 nM
  concentration at 48 h: 17.5 nM
[2]; single iv 1 mg/kg
  AUC0‐48 h of radiolabeled component in plasma (% AUC of total RA): 23.6 % AUC of total RA
[4]; [8]
  Amount of radiolabeled component, total excretion (urine + feces): 4.03 % of RA dose
[4]; [9]
  Amount of radiolabeled component in feces (0–48): 0.418 % of RA dose
[6]
  Amount of radiolabeled component in heart: 46.6%
  Amount of radiolabeled component in kidney: 89.4%
  Amount of radiolabeled component in liver: 28.8%
  Amount of radiolabeled component in lung: 83.4%
  Amount of radiolabeled component in salivary gland: 90.9%
  Amount of radiolabeled component in spleen: 57.9%

## Nc1ccn([C@@H]2O[C@H](CO)[C@@H](O)[C@H]2O)c(=O)n1 [Metabolite M5, cytidine]
[2]; [7]
  AUC: 0.0639 µM·h
  concentration at 0.5 h: 44 nM
  concentration at 2 h: 8.6 nM
  concentration at 4 h: 10.3 nM
  concentration at 48 h: 0 nM
[2]; single iv 1 mg/kg, 1 mg/kg
  AUC0‐48 h of radiolabeled component in plasma (% AUC of total RA): 1.12 % AUC of total RA
[4]; [8]
  Amount of radiolabeled component, total excretion (urine + feces): 1.94 % of RA dose
[4]; [9]
  Amount of radiolabeled component in feces (0–48): 0.102 % of RA dose
